No end group written: not given here.
Experiments:
human NK1 receptor [1] = target: T1, human NK1 receptor (Homo sapiens, UniProt P25103); assay: NK1R antagonist block of SP‐induced Ca2+ mobilization in HEK‐NK1R cells; type: cell-based; conditions: antagonist 100 nM, 2 min pre‐incubation; n = 5
Procedure, shortened: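 HEK-293 cells stably expressing human NK1R, grown in IMDM/10% FBS with hygromycin. Loaded with 4 μM Fura-2 AM (60–90 min, 37°C), 100 000 cells/well. After a 30-s baseline, antagonist or DMSO vehicle is added for 2 min, then the stimulus. Ratiometric Ca2+ (340/380 nm) is read over 4 min at 37°C. Paired t-test.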

LAD2 human mast cells [2] = conditions: cited from earlier work
LAD2 human mast cells [3] = conditions: cited from earlier work; remark: listed apart in the source
human NK1 receptor [4] = target: T1, human NK1 receptor; assay: Ca2+ mobilization in HEK‐NK1R cells; type: cell-based; conditions: even at high concentrations
LAD2 human mast cells [5] = assay: Ca2+ mobilization in LAD2 cells; type: cell-based; conditions: Fura‐2
Procedure, shortened: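 IgE-sensitized LAD2 cells (JW8 conditioned medium, 48 h), wild-type or MRGPRX2-knockdown, washed in HANKS buffer with 1 mM probenecid. Loaded with 2 μM Fura-2 AM for 60–90 min at 37°C, then plated at 60 000 cells/well. Test compound is injected after a 30-s baseline and the 340/380 nm ratio (510 nm emission) is recorded for 6 min at 37°C. Peak ratios are taken across a concentration range.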

LAD2 human mast cells [6] = assay: LAD2 cell degranulation; type: cell-based; conditions: β‐hexosaminidase release
Procedure, shortened: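 IgE-sensitized LAD2 cells (wild-type or MRGPRX2-knockdown) in HANKS buffer pH 7.4, 35 000 cells/well, exposed to a concentration range for 30 min at 37°C. Supernatant is incubated with 4 mM p-NAG (pH 4.5) for 90 min at 37°C, quenched with glycine pH 10.7, and read at 405 nm. Release is expressed as % of Triton X-100 (0.1%) lysate total, minus spontaneous release.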

LAD2 human mast cells [7] = assay: CCL2 release by LAD2 mast cells; type: cell-based; conditions: 24 h
MRGPRX2 = target: T2, MRGPRX2 (Homo sapiens, UniProt Q96LB1); assay: Antagonism of SP activation of MRGPRX2; type: cell-based; conditions: pilot studies, results not shown
T2 sequence (Q96LB1 1-330): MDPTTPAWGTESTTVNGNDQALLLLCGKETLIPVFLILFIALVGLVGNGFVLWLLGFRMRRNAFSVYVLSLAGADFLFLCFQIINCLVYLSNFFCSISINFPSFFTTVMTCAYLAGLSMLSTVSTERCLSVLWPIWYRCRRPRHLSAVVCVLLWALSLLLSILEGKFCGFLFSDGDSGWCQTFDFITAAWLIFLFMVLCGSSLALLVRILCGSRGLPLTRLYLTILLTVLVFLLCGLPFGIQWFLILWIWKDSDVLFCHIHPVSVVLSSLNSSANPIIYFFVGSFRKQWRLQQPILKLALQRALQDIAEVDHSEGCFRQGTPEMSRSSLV

T1 sequence (P25103 whole entry): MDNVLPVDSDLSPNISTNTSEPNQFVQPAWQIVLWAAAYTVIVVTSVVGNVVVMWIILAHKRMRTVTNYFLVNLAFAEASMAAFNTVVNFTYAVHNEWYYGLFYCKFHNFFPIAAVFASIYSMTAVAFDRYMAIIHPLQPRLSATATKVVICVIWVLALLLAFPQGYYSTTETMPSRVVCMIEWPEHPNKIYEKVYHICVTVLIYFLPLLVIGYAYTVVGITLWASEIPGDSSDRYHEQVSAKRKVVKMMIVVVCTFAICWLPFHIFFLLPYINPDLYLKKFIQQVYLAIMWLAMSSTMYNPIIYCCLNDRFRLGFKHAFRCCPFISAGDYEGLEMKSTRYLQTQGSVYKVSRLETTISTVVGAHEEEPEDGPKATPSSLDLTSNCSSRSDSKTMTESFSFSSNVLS

## COc1ccc(-n2nnnc2C(F)(F)F)cc1CN[C@H]1CCCN[C@H]1c1ccccc1 [GR205171, vofopitant]
Human NK1 receptor [1]
  effect of antagonist pretreatment on SP responses in HEK‐NK1R cells: effectively blocked SP responses

## C=CC[N+]1([C@H]2C[C@H]3[C@@H]4CC[C@H]5C[C@H](O)[C@@H](N6CCOCC6)C[C@]5(C)[C@H]4CC[C@]3(C)[C@H]2OC(C)=O)CCCC1 [rocuronium]
LAD2 human mast cells [2]
  Ca^2+ mobilization in LAD2 cells, in words: shows a mobilization of Ca^2+
LAD2 human mast cells [3]
  degranulation in LAD2 cells, in words: without triggering concomitant degranulation

## SP(1–7)‐COOH: C‐terminally truncated in vivo metabolite of SP, residues 1–7, free acid (RPKPQQF-OH; UniProt P20366 58-64, looked up, fragment)
Human NK1 receptor [4]
  activation of NK1R (Ca^2+ mobilization), in words: failed to induce significant activation
LAD2 human mast cells [5]
  LAD2 Ca^2+ mobilization, in words: failed to produce cellular activation
LAD2 human mast cells [6]
  LAD2 degranulation, in words: failed to produce cellular activation
LAD2 human mast cells [7]
  CCL2 cytokine release from LAD2 cells, in words: minimal and comparable to spontaneous release
MRGPRX2
  antagonism of SP activation of MRGPRX2: not been able to demonstrate any antagonism

Source: paper PMC9337217 (Pharmacology Research & Perspectives, 2022)
